# Measured values collected from several papers.
# Lines come from different studies, so protocols differ.
# HTR5A: 5-hydroxytryptamine receptor 5A (HTR5A, Homo sapiens, UniProt P47898)
# COQ8A: Atypical kinase COQ8A, mitochondrial (COQ8A, Homo sapiens, UniProt Q8NI60)
Compound,target,observed,mode,technique,tested at,notes,inhibition [%]
CCCNc1nc2ccccc2n1Cc1ccc(Cl)cc1,HTR5A,ligand displacement,,,10 µM,,24.8
Cn1cnc(Br)c1C1=CN(c2ncnc3[nH]cnc23)CCS1,"Mitogen-activated protein kinase kinase kinase 19 (MAP3K19, Homo sapiens, UniProt Q56UN5)",enzyme activity,inhibitor,radiometric,2 µM,,92.8
CCN(CC)c1ccc(C2Nc3ccc(C(=O)c4ccccc4)cc3NC3=C2C(=O)CC(C)(C)C3)cc1 (stereo not shown),"D(4) dopamine receptor (DRD4, Homo sapiens, UniProt P21917)",ligand displacement,,radioligand,10 µM,,100
CN1CC(Oc2cnc(C#N)cc2-c2ccn3nc(NC(=O)C4CC4)cc3c2)C1,"Tribbles homolog 2 (TRIB2, Homo sapiens, UniProt Q92519)",enzyme activity,inhibitor,,1 µM,,9
O=C(c1ccc(F)cc1)N(Cc1ccccc1)C1CCCCC1,"D(4) dopamine receptor (DRD4, Homo sapiens, UniProt P21917, del265-296)",cell-free assay,,,10 µM,,1
CCN1CC(c2ccccc2)c2cc(OC)c(OC)c3c2C1Cc1cc2c(cc1-3)OCO2 (stereo not shown),HTR5A,ligand displacement,,radioligand,10 µM,,-12.1
O=C(CSc1nc2nccnc2c(=O)n1CCc1ccccc1)Nc1nccs1,COQ8A,enzyme activity,inhibitor,,10 µM,,10
O=C1N=C(N2CCCCN2)S/C1=C\c1ccc(F)cc1O,"Neurotensin receptor type 1 (NTSR1, Homo sapiens, UniProt P30989)",ligand displacement,,radioligand,10 µM,,< 10
O=C(Oc1nsnc1N1CCN(c2ccccc2)CC1)N1CCCCC1,"Monoacylglycerol lipase ABHD6 (ABHD6, Homo sapiens, UniProt Q9BV23)",enzyme activity,inhibitor,fluorescence,1 µM,lysate,40
CC(C)CCn1c(SCC(=O)Nc2ccccc2C(F)(F)F)nc2nccnc2c1=O,"Phosphatidylinositol 4-kinase alpha (PI4KA, Homo sapiens, UniProt P42356)",enzyme activity,inhibitor,,10 µM,,< 20
N#Cc1cc(Cn2c(N3CCCC3)nc3ccccc32)ccc1F,HTR5A,ligand displacement,,,10 µM,,-15
CS(=O)(=O)Nc1cccc(-c2csc(NC(=O)CSc3nc4nccnc4c(=O)n3CCc3ccccc3)n2)c1,COQ8A,enzyme activity,inhibitor,,10 µM,,14
CC(C)C[C@H](NC(=O)[C@H](CC(C)C)NC(=O)CNC(=O)[C@H](C)NC(=O)[C@H](C)NC(=O)[C@H](CCCNC(=N)N)NC(=O)CNC(=O)CCCCNC(=O)[C@H](CCCCN)NC(=O)[C@H]1CCCN1C(=O)[C@H](CCCCN)NC(=O)[C@H](CCCCN)NC(=O)[C@H](CCCCN)NC(=O)[C@H](CCCCN)NC(=O)[C@H](Cc1ccc(O)cc1)NC(=O)[C@@H](N)Cc1c[nH]c2ccccc12)C(N)=O,"Neuropeptides B/W receptor type 1 (NPBWR1, Homo sapiens, UniProt P48145)",calcium signal,antagonist,,10 µM,,95
